In ChEMBL document CHEMBL1146492, “Cytotoxic constituents of the twigs and leaves of Aglaia rubiginosa” (J Nat Prod, 2004):

Tests used:
Col2 = assay: Cytotoxicity against human Col2 cells; assay type: functional, cell-based
How it was run: (§1)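 Cytotoxicity was tested on a panel of human cancer cell lines following established protocols, with ED50 as the read-out. Extracts, fractions and isolates from twigs and leaves were run the same way.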

LNCaP = assay: Cytotoxicity against human LNCAP cells; assay type: functional; conditions: for EC50: Homo sapiens, LNCaP, read-out: ED50 (the source's name); how it was run: as §1
[1] = Cytotoxicity against human telomerase reverse transcriptase expressing human RPE1 cells; assay type: functional, TERT-RPE1; conditions: for EC50: Homo sapiens, RPE-1, read-out: ED50 (the source's name)
Lu1 = assay: Cytotoxicity against human Lu1 cells; assay type: functional; conditions: for EC50: Homo sapiens, Lu1, read-out: ED50 (the source's name); how it was run: as §1
[2] = Cytotoxicity against HUVEC; assay type: cell-based; conditions: human, HUVEC cells; read-out: ED50 (the source's name)
KB = assay: Cytotoxicity against human KB cells; assay type: functional; conditions: for EC50: Homo sapiens, KB, read-out: ED50 (the source's name); how it was run: as §1
[3] = read-out: ED50 (the source's name)

SMILES	EC50 (Col2; read-out: EC50) [nM]	ED50 (LNCaP) [µM]	ED50 [1] [µM]	ED50 (Lu1) [µM]	CC50 [2] [nM]	ED50 (KB) [µM]	EC50 (Col2; [3]) [nM]	EC50 (LNCaP) [nM]	EC50 [1] [nM]	EC50 (Lu1) [nM]	EC50 (KB) [nM]
C=C(C)[C@@H]1CC[C@]2(C)[C@H](CC[C@@H]3[C@@H]([C@]4(C)CC[C@H](C(C)(C)O)O4)CC[C@]32C)[C@@]1(C)CCC(=O)O [SHOREIC ACID]	> 1000	> 1	> 1	> 1	> 1000	> 1	–	–	–	–	–
CC(C)(O)[C@@H]1CC[C@@](C)([C@H]2CC[C@]3(C)[C@@H]2CC[C@@H]2[C@@]4(C)CCC(=O)C(C)(C)[C@@H]4CC[C@]23C)O1 [CABRALEONE]	> 1000	> 1	> 1	> 1	> 1000	> 1	–	–	–	–	–
COC(=O)[C@H]1[C@@H](O)[C@@]2(O)c3c(OC)cc(OC)cc3O[C@@]2(c2ccc(OC)cc2)[C@@H]1c1ccccc1 [AGLAFOLIN]	–	–	–	–	203	–	243	325	183	163	142
COc1ccc(-c2oc3cc(OC)cc(O)c3c(=O)c2OC)cc1	> 1000	> 1	> 1	> 1	> 1000	> 1	–	–	–	–	–
C=C(C)[C@@H]1CC[C@]2(C)[C@H](CC[C@@H]3[C@@H]([C@@](C)(O)C/C=C/C(C)(C)O)CC[C@]32C)[C@@]1(C)CCC(=O)O	> 1000	> 1	> 1	> 1	> 1000	> 1	–	–	–	–	–
CC(C)=CC[C@@H](O)[C@@H](C)[C@H]1CC[C@H]2C3=CCC4[C@@H](O)[C@@H](O)CC[C@]4(C)[C@H]3CC[C@]12C (stereo partly drawn)	> 1000	> 1	> 1	> 1	> 1000	> 1	–	–	–	–	–
CC[C@@]1(O)C(=O)OCc2c1cc1n(c2=O)Cc2cc3ccccc3nc2-1 [CAMPTOTHECIN]	–	–	–	–	258	–	57	28	230	29	22
C=C(C)[C@@H]1CC[C@]2(C)[C@H](CC[C@@H]3[C@@H]([C@@](C)(O)C/C=C/C(C)(C)O)CC[C@]32C)[C@@]1(C)CCC(=O)OC	> 1000	> 1	> 1	> 1	> 1000	> 1	–	–	–	–	–
O=C1C[C@@H](c2ccc(O)cc2)Oc2cc(O)cc(O)c21 [NARINGENIN]	> 1000	> 1	> 1	> 1	> 1000	> 1	–	–	–	–	–
COc1ccc([C@@]23Oc4cc(OC)cc(OC)c4[C@]2(O)[C@H](O)[C@H](C(=O)O)[C@H]3c2ccccc2)cc1 [ROCAGLOIC ACID]	–	–	–	–	209	–	209	104	209	63	204
O=C1C[C@@H](c2ccc(O)c(O)c2)Oc2cc(O)cc(O)c21 [ERIODICTYOL]	> 1000	> 1	> 1	> 1	> 1000	> 1	–	–	–	–	–
CC(=O)O[C@H]1C(=O)[C@@]2(C)[C@H]([C@H](OC(=O)c3ccccc3)[C@]3(O)C[C@H](OC(=O)[C@H](O)[C@@H](NC(=O)c4ccccc4)c4ccccc4)C(C)=C1C3(C)C)[C@]1(OC(C)=O)CO[C@@H]1C[C@@H]2O [PACLITAXEL]	–	–	–	–	105	–	46	5	23	2	0.4
COc1ccc([C@@]23Oc4cc(OC)cc(OC)c4[C@]2(O)[C@H](OC(C)=O)C[C@H]3c2ccccc2)cc1	–	–	–	–	231	–	189	273	210	210	147
